Assay results as given in ChEMBL document CHEMBL5046272, “Discovery of Potent, Selective, and In Vivo Efficacious AKT Kinase Protein Degraders via Structure-Activity Relationship Studies” (J Med Chem, 2022).
Activity calls are given as the source filed them. The rule behind the calls is not given here.

Columns and labels:
[1] = Tmax in Swiss albino mouse at 75 mg/kg, ip administered as single dose measured upto 12 hrs by LC-MS/MS analysis; format: ADME, organism-based; conditions: in vivo
How it was run: (§1)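 Male Swiss Albino mice, single IP dose of HCl salt in 5% DMA/5% Solutol HS-15/90% normal saline. Plasma (~60 μL) drawn from three mice per time point at 0.5, 1, 2, 4, 8 and 12 h. Samples were held below −70 °C and quantified by LC–MS/MS (LLOQ 10.18 ng/mL). Parameters come from non-compartmental analysis of mean concentrations.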

[2] = system: PC-3; experiment: Antiproliferative activity against human PC-3 cells assessed as inhibition of cell growth measured after 5 days by IncuCyte zoom live cell analysis; format: functional; conditions: PC-3, 120 h, time 5 day
How it was run: (§2)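 Cells grown in DMEM with 10% FBS at 37 °C, 5% CO₂. Seeded at 1–3 × 10³ cells/well in triplicate with serial compound dilutions for 5 days. Growth was taken as confluence from IncuCyte phase-contrast images of live cells. Three independent experiments.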

[3] = Cmax in Swiss albino mouse at 75 mg/kg, ip administered as single dose measured upto 12 hrs by LC-MS/MS analysis; format: ADME, organism-based; parameters: route intraperitoneal, dose 75 mg/kg, time <=12; conditions: in vivo; how it was run: as §1
[4] = system: MDA-MB-468; experiment: Antiproliferative activity against human MDA-MB-468 cells assessed as cell growth by measured after 5 days by IncuCyte zoom live cell analysis; format: functional; conditions: MDA-MB-468, 120 h, time 5 day; how it was run: as §2
[5] = Drug exposure in Swiss albino mouse plasma at 75 mg/kg, ip administered as single dose measured upto 12 hrs by LC-MS/MS analysis; format: ADME, organism-based; conditions: in vivo; how it was run: as §1
[6] = Toxicity in immunocompromised NU/J mouse xenografted with human PC-3 cells assessed as body weight loss at 75 mg/kg, ip administered once daily for 22 days; format: organism-based; conditions: in vivo, 528 h, time 22 day
How it was run: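 Male NU/J nude mice, 6 weeks old, engrafted with PC-3 cells. Randomized at ~100 mm³ tumors to vehicle (n = 6) or 75 mg/kg IP once daily (n = 7) for 22 days. Body weight compared at study start and end. Unblinded.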

[7] = system: BT-474; experiment: Inhibition of colony formation in human BT-474 cells at 0.1 to 10 uM incubated for 14 days by replacing culture medium for every 2 days by crystal violet staining based assay; format: functional, cell-based; conditions: dose 0.1-10 µM, time 14.0 day
How it was run: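 BT474 cells cultured 14 days with compound. Medium plus compound was replaced every 2 days. Viable cells were then stained with 0.5% crystal violet.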

[8] = AUC in Swiss albino mouse at 75 mg/kg, ip administered as single dose measured upto 12 hrs post injection by LC-MS/MS analysis; format: ADME, organism-based; parameters: route intraperitoneal, dose 75 mg/kg, time <=12; conditions: in vivo; how it was run: as §1

In the case of Cc1ncsc1-c1ccc(CNC(=O)[C@@H]2C[C@@H](O)CN2C(=O)[C@@H](NC(=O)CCCCCCCCCCC(=O)N2CCN(CC[C@H](NC(=O)C3(N)CCN(c4ncnc5[nH]ccc45)CC3)c3ccc(Cl)cc3)CC2)C(C)(C)C)cc1, the Tmax [1] is reported as 2 h, the GI50 [2] is reported as 800 nM and the Cmax [3] is reported as 7 µM. The GI50 [4] was 1000 nM, the Activity [5] was 3.7 µM and the Activity [6] was “Non-Toxic”. The inhibition [7] was “Active” and the AUC [8] was 63600 ng·h/mL.
